Assay outcomes from PubChem.
Compounds with a hit are over-represented: about 3.1% of the library has one in this group of screens.
aDG glyco up: increases alpha dystroglycan glycosylation; Pro5-aDG cells, alpha-DG glycosylation AlphaScreen (IIH6); 0% Pro5, 100% B10-LARGE cell signal; activation, % at 10 µM; 0.22% of 360,000 active;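 active = activation of at least 8% versus controls, or a plate z-score of at least 8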;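 also: Pro5 are CHO cells carrying HIG-tagged alpha-DG that lacks glycosylation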
ADAM10 inh: inhibitors of human ADAM10. O14672. recombinant ADAM10, EDANS/DABCYL FRET peptide cleavage, 3 h. inhibition, % at 7 µM. 0.62% of 370,000 active. AID 720582;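 active = inhibition above a per-campaign cutoff equal to the mean of compounds falling between control-based bounds plus 3 SD, cut at about 20% in these data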;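 also: 0% = DMSO wells while the 100% control is not disclosed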
Target sequence (O14672 214-748 limits assumed): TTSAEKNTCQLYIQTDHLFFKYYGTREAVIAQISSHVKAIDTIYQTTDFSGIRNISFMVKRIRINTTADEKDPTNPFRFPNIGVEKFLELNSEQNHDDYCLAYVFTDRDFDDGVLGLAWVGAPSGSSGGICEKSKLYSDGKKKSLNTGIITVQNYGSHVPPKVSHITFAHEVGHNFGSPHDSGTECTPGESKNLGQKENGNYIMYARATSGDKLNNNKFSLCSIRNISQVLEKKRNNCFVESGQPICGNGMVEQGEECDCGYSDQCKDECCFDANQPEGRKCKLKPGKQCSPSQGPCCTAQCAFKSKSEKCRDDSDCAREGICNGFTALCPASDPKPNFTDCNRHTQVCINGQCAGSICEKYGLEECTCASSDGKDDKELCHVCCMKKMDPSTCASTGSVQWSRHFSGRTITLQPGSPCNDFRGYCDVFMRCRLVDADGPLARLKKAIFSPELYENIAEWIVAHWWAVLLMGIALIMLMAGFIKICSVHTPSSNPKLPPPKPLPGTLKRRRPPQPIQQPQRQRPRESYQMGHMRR
MPTP inh: blocks calcium-induced mitochondrial swelling | isolated mouse mitochondria, Ca2+ swelling absorbance, 30 min | inhibition, % at 10 µM | 1.4% of 360,000 active | AID 602449;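 active = inhibition of 50% or more, scaled per plate between neutral and stimulator controls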;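 also: 0% = DMSO wells given calcium and 100% = 1 mM EGTA wells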
Hep lipid drop: hepatic lipid droplet formation modulation | AML12 mouse hepatocytes, oleate lipid droplets, BODIPY imaging | inhibition, % at 6.5 µM | 0.4% of 240,000 active | AID 1656;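 active = lipid droplet intensity inhibited by at least 50%, with more than 500 cells counted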
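Assay system: AML12 mouse liver cells | Compound: 6.5 µM single-point dosing | Schedule: Overnight exposure | Technique: Fluorescence imaging, 20x objective, two fields per well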
ADAM17 inh: inhibitors of human ADAM17 | P78536 | recombinant ADAM17, EDANS/DABCYL FRET peptide cleavage | inhibition, % at 6.95 µM | 0.83% of 370,000 active;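 active = inhibition above the mean of compounds lying between control limits plus 3 SD, set per campaign, cut at about 8.5% in these data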;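 also: 0% = DMSO-only wells as the low control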
V-ATPase pHluor: alters yeast V-ATPase proton transport | S. cerevisiae, pHLuorin cytosolic pH fluorescence | response, % at 10 µM | 0.37% of 350,000 active | AID 504577; in the data active = response mostly above about 7.3%, no sharp cut-off; inactive = mostly below about 5.4%; also: actives read high
ADAM10 confirm: human ADAM10 inhibition, confirmation; shares compounds with ADAM10 inh; ADAM10 QFRET peptide cleavage, EDANS fluorescence; inhibition, % at 6.95 µM; 1% of 2,100 active; AID 743208;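 active = inhibition above about 20% chosen separately for each screening run, limit read from the data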;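 also: 0% = DMSO wells and 100% = marimastat wells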
ADAM17 counter: inhibits human ADAM17 in ADAM10 exosite counter-screen. shares compounds with ADAM10 inh. ADAM17 QFRET peptide cleavage, EDANS fluorescence. inhibition, % at 6.95 µM. 0.5% of 2,100 active;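 active = mean triplicate inhibition above the solvent-only control wells' mean plus 3 SD, cut at about 12% in these data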;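 also: 0% = DMSO wells and 100% = marimastat wells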
* = called active by the depositor; x = no result given; ! = a repeat was not active.

SMILES	aDG glyco up	ADAM10 inh	MPTP inh	Hep lipid drop	ADAM17 inh	V-ATPase pHluor	ADAM10 confirm	ADAM17 counter
OC(COc1ccc2c(c1)CCC2)CN1CCN(c2ccccc2F)CC1 (stereo unspecified)	0	20*	3	2	2	1	2	0
CC(C)(C)c1ccc(OCC(=O)NN2Cc3ccccc3C2=N)cc1	0	-7	-5	0	-4	5	x	x
CN1CCS/C1=C/C=C1/SC(=S)N(Cc2ccccc2)C1=O	-1	16	2	8	8	2	x	x
COc1cccc(-c2c(C(=O)N/N=C/c3ccc(C)s3)nnn2-c2nonc2N)c1	0	8	-1	29	-5	-9	x	x
CC(CCN1CCC(C(O)(c2ccccc2)c2ccccc2)CC1)Oc1ccc(C#N)cc1F (stereo unspecified)	x	8	x	x	4	x	x	x
Cc1ccc(NC(=O)CN2CCN(c3nc(-c4ccccc4)cs3)CC2)cc1C	x	22*	x	x	7	x	7	2
Cc1cc(NS(=O)(=O)c2ccc(NC(=O)/C=C/c3ccc(C)o3)cc2)nc(C)n1	0	-24	-1	8	-8	0	x	x
CCCCNC(=S)N/N=C/c1cc(C)ccc1C	1	20*	1	-17	6	-1	1	1
COc1ccc(CCNC(=O)COc2ccc(S(=O)(=O)NC3CCCCC3)cc2Cl)cc1	0	23*	1	x	7	-3	3	1
Cc1ccccc1S(=O)(=O)N1C(c2ccc(Cl)c(Cl)c2)CC=C(C(=O)O)C1c1cccc(Br)c1 (stereo unspecified)	0	20*	0	x	1	x	2	0
CCC(=O)OCC(=O)[C@@]1(OC(=O)CC)[C@@H](C)C[C@H]2[C@@H]3CCC4=CC(=O)C=C[C@]4(C)[C@@]3(Cl)[C@@H](O)C[C@@]21C	0	21*	0	x	6	2	1	0
CCCCn1c(SCc2nc(N)nc(Nc3ccccc3C)n2)nc2ccccc2c1=O	0	21*	0	-35	4	2	15	5
Cc1ccccc1OCCC(=O)OCC(=O)Nc1ccc(C)c(S(=O)(=O)N2CCCCC2)c1	0	18	0	x	8	x	x	x
C[C@@H]1CN([C@@H](C)CO)C(=O)c2ccccc2-c2ccccc2CO[C@@H]1CN(C)Cc1ccc(Cl)c(Cl)c1	x	22*	x	x	8	x	8	3
Cc1nc2cc(C(=O)N3CCN(C(=O)C(C)(C)C)CC3)ccc2n1C1CCCC1	x	-10	x	x	-2	x	x	x
CCCC1CCC2(CC1)CCC2OC(=O)Nc1ccccc1OC (stereo unspecified)	x	3	x	x	0	x	x	x
COc1cccc(NC(=O)[C@@H](NC(=O)N2CCn3c2nc2ccccc23)C(C)C)c1	0	21*	-1	-5	-1	0	2	0
CCCCNC(=O)C1CCCN1C(=O)Nc1cc(Cl)cc(Cl)c1 (stereo unspecified)	x	-9	x	x	-4	x	x	x
Cc1cc(Br)c2c(c1)/C(=C/C(=O)c1cccs1)C(=O)N2	0	20*	-8	1	1	3	1	0
COc1ccc2c(c1)CN1C(=O)N(Cc3ccccc3)S(=O)(=O)CC21 (stereo unspecified)	x	-1	x	x	4	x	x	x
CCOC(=O)[C@@]12CCC3=C1N(CCC3)C(=O)[C@H](CC(=O)NCCc1ccccc1OC)C2	x	-10	x	x	-7	x	x	x
O=C(N[C@@H](Cc1ccccc1)c1nc2ccccc2[nH]1)c1ccc([N+](=O)[O-])cc1	x	3	x	x	1	x	x	x
CC(=O)CC[C@H]1CC[C@]2(CCCN(S(C)(=O)=O)C2)O1	x	-21	x	x	-5	x	x	x
CC(C)Oc1ccc(NC(=O)c2ccncc2)cc1	0	78*	4	-20	-1	3	-2	0
CCc1ccc(NSc2ccccc2[N+](=O)[O-])cc1	-1	20*	6	0	8	-9	6	2
SMILES	aDG glyco up	ADAM10 inh	MPTP inh	Hep lipid drop	ADAM17 inh	V-ATPase pHluor	ADAM10 confirm	ADAM17 counter
COc1ccccc1NS(=O)(=O)c1cccs1	0	6	-2	13	-2	2	x	x
C[C@@H](c1ccccc1)N1C[C@H](COCc2ccccc2)Oc2cc(N3CC[C@H](O)C3)ccc2S1(=O)=O	0	21*	0	x	7	x	7	2
COc1ccc(CNC(=O)[C@H](NC(=O)C2CCN(C(=O)[C@@H](N)CCSC)CC2)C(C)C)cc1	0	82*	-2	-1	-1	0	-1	0
COc1cccc(C(O)c2nc(-c3ccccc3C)cs2)c1 (stereo unspecified)	0	20*	2	x	8	x	1	0
Cc1ccc(C(=O)N/N=C\c2ccc([N+](=O)[O-])s2)cn1	6	0	0	-38	0	-2	x	x
COC(=O)c1cnn(-c2ccc(Cl)cc2)c1/C=N/NC(=S)Nc1ccccc1	x	-3	x	x	-5	x	x	x
COc1cccc(N=NC2C(=O)N(C(N)=S)N=C2C)c1 (stereo unspecified)	0	21*	-1	x	-6	7	-1	0
COc1cccc(/C(=N/O)C2CC2c2ccc(Cl)cc2)c1 (stereo unspecified)	0	22*	0	-1	7	3	6	1
CN(C)S(=O)(=O)c1cc(NC(=O)COC(=O)Cc2ccc(Cl)cc2Cl)ccc1Cl	0	10	3	4	5	0	x	x
CCN(C(=O)[C@@H]1CC(=O)O[C@@H]1c1ccccc1)c1ccccc1	x	-3	x	x	-1	x	x	x
CCNC(=S)NCc1ccc(Cl)cc1	0	2	-2	x	-1	2	x	x
Cc1ccc(NC(=O)COc2ccccc2C#N)cc1S(=O)(=O)N1CCCCCC1	0	11	1	x	4	0	x	x
COc1ccc(C2C(C(=O)Nc3cccnc3)=C(C)Nc3nc(-c4cccs4)nn32)cc1OC (stereo unspecified)	0	77*	0	-8	-1	1	0	0
CCc1ccccc1N(CC(=O)NCc1ccco1)C(=O)CCC(=O)Nc1nccs1	0	88*	0	4	-7	3	1	-1
N#Cc1ccc(OC[C@@H](O)CN2CCC(C(O)(c3ccccc3)c3ccccc3)CC2)cc1	x	-9	x	x	1	x	x	x
